# Assay results from ChEMBL document CHEMBL3813690, “Synthesis and Th1-immunostimulatory activity of α-galactosylceramide analogues bearing a halogen-containing or selenium-containing acyl chain” (Bioorg Med Chem, 2016).
# Active and inactive are the calls of the source. The rule behind the calls is not given here.
# Key:
# Assay type in all cases: cell-based
# Mus musculus [1] = species on record: Mus musculus; experiment: Activity at CD1d in C57BL/6 mouse splenocytes assessed as ratio of IFN-gamma production to IL4 production at 100 nM after 48 hrs by ELISA
# In short: (§1)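 Freshly prepared mouse splenocytes, washed three times by centrifugation in medium, counted in Türk's solution, seeded at 3 × 10⁵ cells/well in RPMI1640 with 10% FBS and 1% penicillin–streptomycin. Ligands dissolved in pyridine (1 mg/mL stock), diluted in medium to final 10, 30, 100, 300 and 1000 nM. Incubated 48 h at 37 °C; supernatant IFN-γ and IL-4 measured by ELISA. KRN7000 as positive control.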
# Mus musculus [2] = species on record: Mus musculus; experiment: Activity at CD1d in C57BL/6 mouse splenocytes assessed as production of IFN-gamma at 10 to 1000 nM after 48 hrs by ELISA; in short: as §1
# Mus musculus [3] = species on record: Mus musculus; experiment: Activity at CD1d in C57BL/6 mouse splenocytes assessed as production of IL4 at 10 to 1000 nM after 48 hrs by ELISA; in short: as §1
# Mus musculus [4] = species on record: Mus musculus; experiment: Activity at CD1d in C57BL/6 mouse splenocytes assessed as production of IFN-gamma at 100 nM after 48 hrs by ELISA relative to KRN7000; in short: as §1
# Mus musculus [5] = species on record: Mus musculus; experiment: Activity at CD1d in C57BL/6 mouse splenocytes assessed as production of IL4 at 100 nM after 48 hrs by ELISA relative to KRN7000; in short: as §1
SMILES,Ratio (Mus musculus [1]),Activity (Mus musculus [2]),Activity (Mus musculus [3]),Activity (Mus musculus [4]),Activity (Mus musculus [5])
CCCCCCCCCCCCCC[Se]CCCCCCCCCCC(=O)N[C@@H](CO[C@H]1O[C@H](CO)[C@H](O)[C@H](O)[C@H]1O)[C@H](O)[C@H](O)CCCCCCCCCCCCCC,3.3,Active,Active,130%,39%
CCCCCCCCCCCCCC[C@@H](O)[C@@H](O)[C@H](CO[C@H]1O[C@H](CO)[C@H](O)[C@H](O)[C@H]1O)NC(=O)CCCCCCCCCCCCCCCCCCCCCCCCCl,3.8,Active,Active,68%,18%
CCCCCCCCCCCCCC[C@@H](O)[C@@H](O)[C@H](CO[C@H]1O[C@H](CO)[C@H](O)[C@H](O)[C@H]1O)NC(=O)CCCCCCCCCCCCCCCC[Se]CCCCCCCC,2.9,Active,Active,103%,35%
CCCCCCCCCCCCCCCCCCCCCCCCCC(=O)N[C@@H](CO[C@H]1O[C@H](CO)[C@H](O)[C@H](O)[C@H]1O)[C@H](O)[C@H](O)CCCCCCCCCCCCCC,–,–,Active,–,–
CCCCCCCCCCCCCC[C@@H](O)[C@@H](O)[C@H](CO[C@H]1O[C@H](CO)[C@H](O)[C@H](O)[C@H]1O)NC(=O)CCCCCCCCCCCCCCCCCCCCCCCCBr,4.4,Active,Active,84%,19%
CCCCCCCCCCCCCC[C@@H](O)[C@@H](O)[C@H](CO[C@H]1O[C@H](CO)[C@H](O)[C@H](O)[C@H]1O)NC(=O)CCCCCCCCCCCCCCCCCCCCCCCCF,5,Active,Active,104%,21%
